Measured values taken from ChEMBL document CHEMBL1671683, “Activity of linezolid in an in vitro pharmacokinetic-pharmacodynamic model using different dosages and Staphylococcus aureus and Enterococcus faecalis strains with and without a hypermutator phenotype” (Antimicrob Agents Chemother, 2010).

Assays:
in vitro = details: two-compartment pharmacokinetic/pharmacodynamic model, iv, 200 mg
Enterococcus faecalis [1] = experiment: Bactericidal activity against 12 hrs peripheral compartment culture samples of Enterococcus faecalis Ef1497 MutM3 in two-compartment pharmacokinetic/pharmacodynamic model assessed as effect on bacterial count at 200 mg, bid administered as 0.5 hr infusion; type: functional
In short: (§1)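 Two-compartment hollow-fibre model in cation-adjusted, protein-free MH broth, 37°C. Linezolid given as simulated 0.5-h infusion twice daily. Inoculum grown 18 h, concentrated 50-fold and placed in the peripheral compartment 3 h before t0. Peripheral samples at set times counted by dilution plating. First 10-fold dilution not plated, limiting detection to 2–3 log10 CFU/ml. Δlog CFU/ml taken from t0 count. Duplicates.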

Enterococcus faecalis [2] = experiment: Bactericidal activity against 14 hrs peripheral compartment culture samples of Enterococcus faecalis Ef1497 in two-compartment pharmacokinetic/pharmacodynamic model assessed as effect on bacterial count at 800 mg, bid administered as 0.5 hr infusion; type: functional
In short: (§2)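 An 18-h culture concentrated 50-fold was injected into the peripheral compartment 3 h pre-sampling (~10^8 CFU/ml E. faecalis, 10^9 S. aureus). Counts came from dilution plating (detection limit 2–3 log10 CFU/ml), expressed as Δlog CFU/ml from treatment start. Run in duplicate.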

Enterococcus faecalis [3] = experiment: Bactericidal activity against 0.5 hrs peripheral compartment culture samples of Enterococcus faecalis Ef1497 MutM3 in two-compartment pharmacokinetic/pharmacodynamic model assessed as effect on bacterial count at 200 mg, bid administered as 0.5 hr infusion; type: functional
In short: as §1

Staphylococcus aureus [4] = experiment: Bactericidal activity against 2 hrs peripheral compartment culture samples of Staphylococcus aureus RN4220 MutS2 in two-compartment pharmacokinetic/pharmacodynamic model assessed as effect on bacterial count at 600 mg, bid administered as 0.5 hr infusion; type: functional
In short: as §2

Enterococcus faecalis [5] = experiment: Bactericidal activity against 0.5 hrs peripheral compartment culture samples of Enterococcus faecalis ATCC 29212 in two-compartment pharmacokinetic/pharmacodynamic model assessed as effect on bacterial count at 200 mg, bid administered as 0.5 hr infusion; type: functional
In short: as §1

[6] = Tmax in two-compartment pharmacokinetic/pharmacodynamic model at 800 mg, bid administered as 0.5 hr infusion over 24 hrs; type: ADME, organism-based; details: iv
[7] = Cmax in two-compartment pharmacokinetic/pharmacodynamic model at 600 mg, bid administered as 0.5 hrs infusion; type: ADME, organism-based; set-up: dose 600 mg; details: iv
Enterococcus faecalis [8] = experiment: Bactericidal activity against 12 hrs peripheral compartment culture samples of Enterococcus faecalis Ef1497 MutM3 in two-compartment pharmacokinetic/pharmacodynamic model assessed as effect on bacterial count at 600 mg, bid administered as 0.5 hr infusion; type: functional
In short: as §1

[9] = Volume of distribution at steady state in two-compartment pharmacokinetic/pharmacodynamic model at 200 mg, bid administered as 0.5 hrs infusion; type: ADME, organism-based; details: iv, read-out: Vdss
[10] = Residual concentration at the end of the administration interval in two-compartment pharmacokinetic/pharmacodynamic model at 200 mg, bid administered as 0.5 hrs infusion; type: ADME; details: iv, read-out: Drug uptake
Staphylococcus aureus [11] = experiment: Bactericidal activity against 2 hrs peripheral compartment culture samples of Staphylococcus aureus RN4220 in two-compartment pharmacokinetic/pharmacodynamic model assessed as effect on bacterial count at 600 mg, bid administered as 0.5 hr infusion; type: functional
In short: as §2

[12] = Mean residence time in two-compartment pharmacokinetic/pharmacodynamic model at 200 mg, bid administered as 0.5 hr infusion over 24 hrs; type: ADME, organism-based; details: in vivo, iv
Enterococcus faecalis [13] = experiment: Bactericidal activity against 12.5 hrs peripheral compartment culture samples of Enterococcus faecalis Ef1497 in two-compartment pharmacokinetic/pharmacodynamic model assessed as effect on bacterial count at 800 mg, bid administered as 0.5 hr infusion; type: functional
In short: as §2

Enterococcus faecalis [14] = experiment: Bactericidal activity against 0.5 hrs peripheral compartment culture samples of Enterococcus faecalis Ef1497 MutM3 in two-compartment pharmacokinetic/pharmacodynamic model assessed as effect on bacterial count at 600 mg, bid administered as 0.5 hr infusion; type: functional
In short: as §1

Enterococcus faecalis [15] = experiment: Bactericidal activity against 12 hrs peripheral compartment culture samples of Enterococcus faecalis Ef1497 in two-compartment pharmacokinetic/pharmacodynamic model assessed as effect on bacterial count at 800 mg, bid administered as 0.5 hr infusion; type: functional
In short: as §2

Staphylococcus aureus [16] = experiment: Bactericidal activity against 1 hr peripheral compartment culture samples of Staphylococcus aureus RN4220 MutS2 in two-compartment pharmacokinetic/pharmacodynamic model assessed as effect on bacterial count at 600 mg, bid administered as 0.5 hr infusion; type: functional
In short: as §1

Enterococcus faecalis [17] = experiment: T>MIC in Enterococcus faecalis Ef1497 in two-compartment pharmacokinetic/pharmacodynamic model at 800 mg, bid administered as 0.5 hr infusion for 2 days; type: functional
[18] = AUC in two-compartment pharmacokinetic/pharmacodynamic model at 200 mg, bid administered as 0.5 hr infusion over 24 hrs; type: ADME; set-up: dose 200 mg, time < 24 hr; details: in vivo, iv
Enterococcus faecalis [19] = experiment: Bactericidal activity against 2 hrs peripheral compartment culture samples of Enterococcus faecalis Ef1497 in two-compartment pharmacokinetic/pharmacodynamic model assessed as effect on bacterial count at 800 mg, bid administered as 0.5 hr infusion; type: functional
In short: as §2

Enterococcus faecalis [20] = experiment: Bactericidal activity against 1 hr peripheral compartment culture samples of Enterococcus faecalis ATCC 29212 in two-compartment pharmacokinetic/pharmacodynamic model assessed as effect on bacterial count at 600 mg, bid administered as 0.5 hr infusion; type: functional
In short: as §1

Enterococcus faecalis [21] = experiment: Bactericidal activity against 12.5 hrs peripheral compartment culture samples of Enterococcus faecalis Ef1497 MutM3 in two-compartment pharmacokinetic/pharmacodynamic model assessed as effect on bacterial count at 600 mg, bid administered as 0.5 hr infusion; type: functional
In short: as §2

Staphylococcus aureus [22] = experiment: Bactericidal activity against 12.5 hrs peripheral compartment culture samples of Staphylococcus aureus RN4220 MutS2 in two-compartment pharmacokinetic/pharmacodynamic model assessed as effect on bacterial count at 600 mg, bid administered as 0.5 hr infusion; type: functional
In short: as §2

Staphylococcus aureus [23] = experiment: Bactericidal activity against 1 hr peripheral compartment culture samples of Staphylococcus aureus RN4220 in two-compartment pharmacokinetic/pharmacodynamic model assessed as effect on bacterial count at 600 mg, bid administered as 0.5 hr infusion; type: functional
In short: as §1

[24] = Apparent volume of distribution in two-compartment pharmacokinetic/pharmacodynamic model at 200 mg, bid administered as 0.5 hr infusion over 24 hrs; type: ADME, organism-based; details: in vivo, iv
Enterococcus faecalis [25] = experiment: Bactericidal activity against 14 hrs peripheral compartment culture samples of Enterococcus faecalis ATCC 29212 in two-compartment pharmacokinetic/pharmacodynamic model assessed as effect on bacterial count at 600 mg, bid administered as 0.5 hr infusion; type: functional
In short: as §2

Enterococcus faecalis [26] = experiment: Bactericidal activity against 0.5 hrs peripheral compartment culture samples of Enterococcus faecalis Ef1497 in two-compartment pharmacokinetic/pharmacodynamic model assessed as effect on bacterial count at 600 mg, bid administered as 0.5 hr infusion; type: functional
In short: as §1

[27] = Volume of distribution at steady state in two-compartment pharmacokinetic/pharmacodynamic model at 800 mg, bid administered as 0.5 hr infusion over 24 hrs; type: ADME, organism-based; details: iv, read-out: Vdss

SMILES: CC(=O)NC[C@H]1CN(c2ccc(N3CCOCC3)c(F)c2)C(=O)O1 [LINEZOLID]
- half-life at 0.5 h (in vitro): 6.72 h
- log10CFU/ml (Enterococcus faecalis [1]): 0.29
- log10CFU/ml (Enterococcus faecalis [2]): -0.05
- log10CFU/ml (Enterococcus faecalis [3]): -0.009
- log10CFU/ml (Staphylococcus aureus [4]): 0.02
- log10CFU/ml (Enterococcus faecalis [5]): -0.08
- Tmax [6]: 0.5 h
- Cmax [7]: 13400 ng/mL
- log10CFU/ml (Enterococcus faecalis [8]): 0.19
- Vd [9]: 120 L
- concentration at 0.5 h [10]: 390 ng/mL
- log10CFU/ml (Staphylococcus aureus [11]): -0.26
- MRT [12]: 7.95 h
- log10CFU/ml (Enterococcus faecalis [13]): -0.03
- log10CFU/ml (Enterococcus faecalis [14]): -0.01
- log10CFU/ml (Enterococcus faecalis [15]): -0.16
- log10CFU/ml (Staphylococcus aureus [16]): 0.02
- fT>MIC (Enterococcus faecalis [17]): 80.9%
- AUC at 24 h [18]: 10100 ng·h/mL
- log10CFU/ml (Enterococcus faecalis [19]): -0.13
- log10CFU/ml (Enterococcus faecalis [20]): -0.12
- log10CFU/ml (Enterococcus faecalis [21]): 0.22
- log10CFU/ml (Staphylococcus aureus [22]): -0.06
- log10CFU/ml (Staphylococcus aureus [23]): -0.07
- Vd [24]: 137 L
- log10CFU/ml (Enterococcus faecalis [25]): 0.18
- log10CFU/ml (Enterococcus faecalis [26]): -0.01
- Vd [27]: 89.3 L
